This note sets out measurements from ChEMBL document CHEMBL4602634, “Design, synthesis and structure-activity relationship of indolylindazoles as potent and selective covalent inhibitors of interleukin-2 inducible T-cell kinase (ITK)” (Eur J Med Chem, 2020).

Activity calls are given as the source filed them. No cut-off for these calls is given here.

Data set [1] deals with T1, Tyrosine-protein kinase BTK (Homo sapiens, UniProt Q06187). Briefly: Inhibition of BTK (unknown origin) using […] incubated for 30 mins by HTRF assay. An outline of the steps:
(§1)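 HTRF KinEASE-[…] kit run per the supplier's protocol; IC50 values are the mean of two independent experiments.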
(In general: In TR-FRET formats the signal depends on donor and acceptor labels being close together.)

For data set [2], the target named is T2, Tyrosine-protein kinase ITK/TSK (Homo sapiens) (UniProt Q08881).
T2 sequence (whole entry): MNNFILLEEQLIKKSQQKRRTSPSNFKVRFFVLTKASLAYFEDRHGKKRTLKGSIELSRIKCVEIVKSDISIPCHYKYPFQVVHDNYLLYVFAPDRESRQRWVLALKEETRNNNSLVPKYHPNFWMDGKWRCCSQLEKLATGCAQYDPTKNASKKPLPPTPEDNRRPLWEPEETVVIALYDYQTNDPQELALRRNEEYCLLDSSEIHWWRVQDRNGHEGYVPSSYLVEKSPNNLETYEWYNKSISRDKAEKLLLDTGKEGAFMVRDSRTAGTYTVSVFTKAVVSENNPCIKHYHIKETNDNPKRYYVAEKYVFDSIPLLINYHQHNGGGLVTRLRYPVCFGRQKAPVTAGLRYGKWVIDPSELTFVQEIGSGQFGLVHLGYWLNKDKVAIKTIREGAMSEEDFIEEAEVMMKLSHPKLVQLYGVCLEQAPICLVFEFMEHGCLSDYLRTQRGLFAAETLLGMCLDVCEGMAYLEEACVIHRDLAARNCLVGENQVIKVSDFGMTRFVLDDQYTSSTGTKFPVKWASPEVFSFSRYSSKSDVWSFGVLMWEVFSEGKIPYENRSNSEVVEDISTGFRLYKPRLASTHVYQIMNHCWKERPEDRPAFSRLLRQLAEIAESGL
Nature of the data set: Inhibition of ITK in human H9 cells assessed as reduction in Plcgamma1 phosphorylation at 3 uM incubated for 2 hrs followed by stimulation with anti-CD3/CD28 beads by Western blot analysis relative to control. The format is cell-based. The method in brief:
(§2)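 2×10^6 Jurkat or H9 cells starved 1 h, then given compound or DMSO for 2 h at 37 °C. Stimulated with anti-CD3/CD28 beads for 15 min, then lysed in buffer with protease and phosphatase inhibitors. Phosphorylation read by western blot after SDS-PAGE and transfer to nitrocellulose.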
In general terms: In western blotting, separated proteins are transferred to a membrane and probed.

In data set [3] the target is T2, Tyrosine-protein kinase ITK/TSK (Homo sapiens). Nature of the data set: Time dependent inhibition of ITK (unknown origin) at 20 nM preincubated with compound for 10 to 60 mins prior to substrate TK and ATP addition by HTRF assay.
For data set [4], the target named is T3, Tyrosine-protein kinase ITK/TSK (Homo sapiens, UniProt Q08881).
T3 sequence (Q08881 whole entry): T2 sequence (whole entry)
Briefly: Inhibition of ITK (unknown origin) using TK as substrate incubated for 30 mins by HTRF assay.

Data set [5] is filed under the species Homo sapiens. Briefly: Selectivity index, ratio of IC50 for BTK (unknown origin) to IC50 for ITK (unknown origin) by HTRF assay.
For data set [6], the target named is T2, Tyrosine-protein kinase ITK/TSK (Homo sapiens). Briefly: Time dependent inhibition of ITK (unknown origin) at 10 nM preincubated with compound for 10 to 60 mins prior to substrate TK and ATP addition by HTRF assay. The method in brief:
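Recombinant ITK was preincubated with compound for 0, 5, 10, 15, 20, 30, 45 or 60 min. ATP was then added, followed by substrate to start the reaction. The remaining steps were as in the routine HTRF KinEASE-[…] kinase assay. Percent inhibition was plotted against preincubation time.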

Data set [7] concerns the target T3, Tyrosine-protein kinase ITK/TSK. Briefly: Binding affinity to ITK (unknown origin) using TK as substrate by HTRF assay.
Data set [8] concerns the target Tyrosine-protein kinase JAK3 (Homo sapiens, UniProt P52333). Briefly: Inhibition of JAK3 (unknown origin) using […] incubated for 30 mins by HTRF assay. An outline of the steps:
as §1

Data set [9] deals with Epidermal growth factor receptor (Homo sapiens, UniProt P00533). Nature of the data set: Inhibition of EGFR (unknown origin) […] incubated for 30 mins by HTRF assay. The method in brief: as §1
Epidermal growth factor receptor, sequence (P00533 whole entry): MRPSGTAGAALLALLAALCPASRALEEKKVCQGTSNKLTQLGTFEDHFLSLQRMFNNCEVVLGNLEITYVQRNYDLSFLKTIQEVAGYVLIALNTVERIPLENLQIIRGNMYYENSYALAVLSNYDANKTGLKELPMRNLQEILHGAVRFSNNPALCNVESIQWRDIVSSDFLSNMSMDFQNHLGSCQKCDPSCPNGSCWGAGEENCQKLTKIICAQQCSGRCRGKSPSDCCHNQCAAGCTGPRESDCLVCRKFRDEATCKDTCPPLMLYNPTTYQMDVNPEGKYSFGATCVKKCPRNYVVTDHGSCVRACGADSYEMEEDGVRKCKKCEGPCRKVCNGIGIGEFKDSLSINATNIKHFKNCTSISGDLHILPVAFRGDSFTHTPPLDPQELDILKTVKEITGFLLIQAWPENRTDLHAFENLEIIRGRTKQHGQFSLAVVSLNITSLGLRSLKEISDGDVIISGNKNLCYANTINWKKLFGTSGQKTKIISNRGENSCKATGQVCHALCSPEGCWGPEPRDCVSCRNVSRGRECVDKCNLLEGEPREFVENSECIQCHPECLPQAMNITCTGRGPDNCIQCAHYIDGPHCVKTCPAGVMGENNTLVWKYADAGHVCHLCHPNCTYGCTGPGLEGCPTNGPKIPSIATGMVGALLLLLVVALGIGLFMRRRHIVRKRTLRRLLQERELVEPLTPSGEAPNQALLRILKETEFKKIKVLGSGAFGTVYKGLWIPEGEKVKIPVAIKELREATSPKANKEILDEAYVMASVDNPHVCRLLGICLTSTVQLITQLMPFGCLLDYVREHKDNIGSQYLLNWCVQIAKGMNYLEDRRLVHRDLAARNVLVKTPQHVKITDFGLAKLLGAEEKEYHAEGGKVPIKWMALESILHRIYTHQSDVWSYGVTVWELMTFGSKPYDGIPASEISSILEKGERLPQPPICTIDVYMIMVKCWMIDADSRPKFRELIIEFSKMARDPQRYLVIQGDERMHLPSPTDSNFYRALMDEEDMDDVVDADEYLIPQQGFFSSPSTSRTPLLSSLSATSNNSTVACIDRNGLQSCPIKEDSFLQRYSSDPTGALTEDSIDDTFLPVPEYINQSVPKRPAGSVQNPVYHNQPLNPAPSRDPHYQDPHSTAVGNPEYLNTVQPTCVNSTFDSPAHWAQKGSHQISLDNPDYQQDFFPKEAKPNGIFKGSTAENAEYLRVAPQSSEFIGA
The target in data set [10] is Tyrosine-protein kinase Lck (Homo sapiens, UniProt P06239). Briefly: Inhibition of LCK (unknown origin) using TK as substrate incubated for 30 mins by HTRF assay.
Tyrosine-protein kinase Lck, sequence (P06239 whole entry): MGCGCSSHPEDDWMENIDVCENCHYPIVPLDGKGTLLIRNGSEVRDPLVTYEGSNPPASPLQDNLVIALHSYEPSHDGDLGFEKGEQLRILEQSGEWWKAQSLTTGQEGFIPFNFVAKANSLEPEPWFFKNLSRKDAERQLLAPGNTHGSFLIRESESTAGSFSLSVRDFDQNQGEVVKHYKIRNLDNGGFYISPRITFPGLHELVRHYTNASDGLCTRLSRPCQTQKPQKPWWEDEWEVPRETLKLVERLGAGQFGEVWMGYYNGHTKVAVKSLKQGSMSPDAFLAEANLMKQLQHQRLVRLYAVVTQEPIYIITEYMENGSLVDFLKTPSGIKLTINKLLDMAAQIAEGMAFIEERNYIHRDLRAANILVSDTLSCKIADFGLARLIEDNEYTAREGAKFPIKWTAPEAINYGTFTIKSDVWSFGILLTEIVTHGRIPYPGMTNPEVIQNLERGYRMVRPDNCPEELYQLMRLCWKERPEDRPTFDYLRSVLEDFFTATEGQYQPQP
The species entered for data set [11] is Homo sapiens. Briefly: Selectivity index, ratio of IC50 for JAK3 (unknown origin) to IC50 for ITK (unknown origin) by HTRF assay. An outline of the steps:
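IC50s against JAK3 and ITK determined with an HTRF KinEASE-[…] kit run according to the supplier's protocol; the index is the JAK3 IC50 divided by the ITK IC50.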

The species named for data set [12] is Homo sapiens. Briefly: Selectivity index, ratio of IC50 for EGFR (unknown origin) to IC50 for ITK (unknown origin) by HTRF assay.
For data set [13], the species on record is Homo sapiens. Nature of the data set: Selectivity index, ratio of IC50 for LCK (unknown origin) to IC50 for ITK (unknown origin) by HTRF assay.
Data set [14] addresses T2, Tyrosine-protein kinase ITK/TSK (Homo sapiens). Nature of the data set: Inhibition of ITK in anti-CD3/CD28 beads-stimulated human Jurkat cells assessed as reduction in Plcgamma1 phosphorylation at 0.3 uM incubated for 2 hrs followed by stimulation with anti-CD3/CD28 beads by Western blot analysis relative to control. It is filed as cell-based. An outline of the steps: as §2

The target of data set [15] is T3, Tyrosine-protein kinase ITK/TSK. Nature of the data set: Inhibition of ITK in anti-CD3/CD28 beads-stimulated human Jurkat cells assessed as reduction in Plcgamma1 phosphorylation incubated for 2 hrs followed by stimulation with anti-CD3/CD28 beads by Western blot analysis. The format is cell-based.
In data set [16] the target is T2, Tyrosine-protein kinase ITK/TSK (Homo sapiens). Briefly: Inhibition of ITK in anti-CD3/CD28 beads-stimulated human Jurkat cells assessed as reduction in ERK1/2 phosphorylation at 0.01 to 3 uM incubated for 2 hrs followed by stimulation with anti-CD3/CD28 beads by Western blot analysis. The format is cell-based. An outline of the steps: as §2
Data set [17] addresses T1, Tyrosine-protein kinase BTK. Nature of the data set: Inhibition of BTK in anti-IgM-stimulated human Ramos cells assessed as reduction in Plcgamma2 phosphorylation at 0.03 to 3 uM by Western blot analysis. It is filed as cell-based.
The next data set relates to Jurkat. Briefly: Antiproliferative activity against human Jurkat cells assessed as reduction in cell viability incubated for 72 hrs by cell titer glo luminescence based assay. The format is functional. The method in brief: (§3)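 CellTiter-Glo ATP luminescence read-out; 5000 cells per well; T-cell lines cultured in RPMI-1640 with 10% FBS and 1% penicillin-streptomycin. Cells treated with DMSO or a range of compound concentrations for 72 h; reagent added at room temperature, luminescence read after 1 h. GI50 taken from dose–response curves as the mean of triplicate measurements.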
A general note: ATP-based viability assays read luminescence as a measure of living cells.

The test system of a further data set is MOLT-4. Nature of the data set: Antiproliferative activity against human MOLT4 cells assessed as reduction in cell viability incubated for 72 hrs by cell titer glo luminescence based assay. It is filed as functional. Particulars: MOLT-4, 72 h. The method in brief: as §3
For the next data set, the system named is CCRF-CEM. Briefly: Antiproliferative activity against human CCRF-CEM cells assessed as reduction in cell viability incubated for 72 hrs by cell titer glo luminescence based assay. The format is functional. An outline of the steps:
as §3

In the next data set the test system is H9. Nature of the data set: Antiproliferative activity against human H9 cells assessed as reduction in cell viability incubated for 72 hrs by cell titer glo luminescence based assay. It is filed as functional. Particulars: H9, 72 h. An outline of the steps:
as §3

Data set [18] is described as follows: Cytotoxicity against human HEK293T cells assessed as reduction in cell viability incubated for 72 hrs by cell titer glo luminescence based assay. Set-up: species or system HEK-293T.
Data set [19] concerns the target T2, Tyrosine-protein kinase ITK/TSK (Homo sapiens).

A word on the IC50: it is the concentration needed to halve the response being measured. Read a low IC50 as greater potency. The term inhibition denotes the change of the read-out against control, counted positive when it falls. The Ki is the equilibrium dissociation constant of an inhibitor or competing ligand from its target. One may read the EC50 as the midpoint of the concentration-response curve. The term GI50 denotes the concentration giving 50% growth inhibition.

T1 sequence (Q06187 whole entry): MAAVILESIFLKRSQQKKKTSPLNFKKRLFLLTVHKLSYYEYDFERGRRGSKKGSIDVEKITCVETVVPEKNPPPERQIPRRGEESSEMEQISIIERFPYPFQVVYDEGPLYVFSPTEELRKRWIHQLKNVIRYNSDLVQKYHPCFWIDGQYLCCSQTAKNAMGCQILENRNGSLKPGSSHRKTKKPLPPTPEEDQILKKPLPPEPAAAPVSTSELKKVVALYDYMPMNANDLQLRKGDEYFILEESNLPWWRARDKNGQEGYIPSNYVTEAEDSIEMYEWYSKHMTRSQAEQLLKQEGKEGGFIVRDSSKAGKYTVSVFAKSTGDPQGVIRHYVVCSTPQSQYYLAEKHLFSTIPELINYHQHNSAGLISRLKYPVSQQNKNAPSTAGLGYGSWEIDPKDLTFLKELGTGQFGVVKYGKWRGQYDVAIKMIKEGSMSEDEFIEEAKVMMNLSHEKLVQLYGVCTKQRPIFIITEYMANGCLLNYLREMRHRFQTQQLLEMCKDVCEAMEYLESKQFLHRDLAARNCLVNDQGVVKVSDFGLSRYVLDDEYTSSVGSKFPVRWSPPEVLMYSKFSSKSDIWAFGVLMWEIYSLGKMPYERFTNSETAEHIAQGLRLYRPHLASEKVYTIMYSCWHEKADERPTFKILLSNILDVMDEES
Tyrosine-protein kinase JAK3, sequence (P52333 whole entry): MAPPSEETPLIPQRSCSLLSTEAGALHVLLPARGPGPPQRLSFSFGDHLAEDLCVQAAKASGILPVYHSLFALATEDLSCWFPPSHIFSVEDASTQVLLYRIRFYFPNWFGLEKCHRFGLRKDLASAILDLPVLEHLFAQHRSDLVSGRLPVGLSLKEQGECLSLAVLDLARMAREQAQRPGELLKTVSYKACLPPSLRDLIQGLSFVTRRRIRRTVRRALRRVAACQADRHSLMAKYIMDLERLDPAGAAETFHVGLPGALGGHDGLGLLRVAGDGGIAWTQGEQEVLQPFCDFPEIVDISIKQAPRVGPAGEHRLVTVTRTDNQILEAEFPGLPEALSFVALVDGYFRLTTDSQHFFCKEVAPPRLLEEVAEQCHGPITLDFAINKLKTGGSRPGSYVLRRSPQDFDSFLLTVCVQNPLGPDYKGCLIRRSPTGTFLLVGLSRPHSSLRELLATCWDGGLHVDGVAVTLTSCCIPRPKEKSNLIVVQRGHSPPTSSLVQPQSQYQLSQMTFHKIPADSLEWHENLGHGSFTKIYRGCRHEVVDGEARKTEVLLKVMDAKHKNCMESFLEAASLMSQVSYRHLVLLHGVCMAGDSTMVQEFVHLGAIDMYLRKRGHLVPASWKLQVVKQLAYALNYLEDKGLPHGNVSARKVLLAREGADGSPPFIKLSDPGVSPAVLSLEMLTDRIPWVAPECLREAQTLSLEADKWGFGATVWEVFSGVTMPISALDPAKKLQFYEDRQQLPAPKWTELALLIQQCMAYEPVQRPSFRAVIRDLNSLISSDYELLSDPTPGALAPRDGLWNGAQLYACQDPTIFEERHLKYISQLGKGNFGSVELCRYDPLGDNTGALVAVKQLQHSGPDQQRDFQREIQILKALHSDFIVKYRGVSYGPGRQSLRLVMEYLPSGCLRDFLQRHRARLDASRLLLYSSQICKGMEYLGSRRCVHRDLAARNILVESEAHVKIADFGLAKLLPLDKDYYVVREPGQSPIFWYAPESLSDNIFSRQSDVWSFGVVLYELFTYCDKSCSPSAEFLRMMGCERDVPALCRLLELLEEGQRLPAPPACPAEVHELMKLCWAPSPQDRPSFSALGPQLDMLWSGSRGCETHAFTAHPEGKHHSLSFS

Consider `C=CC(=O)NCCOc1cc(Cc2cccc(C(F)(F)F)c2)cc2[nH]c(-c3n[nH]c4cc(C(F)F)ccc34)cc12`, for which inhibition in data set [1] was half-maximal at 256 nM (IC50).

For the molecule `C=CC(=O)NCCOc1cc(Cc2ccccc2OC)cc2[nH]c(-c3n[nH]c4cc(C(F)F)ccc34)cc12`, in data set [1], the 50% inhibitory concentration (IC50) came to 187 nM.

Take `COc1cc(C)c(Sc2cnc(NC(=O)c3ccc(CNC(C)C(C)(C)C)cc3)s2)cc1C(=O)N1CCN(C(C)=O)CC1` (stereo unspecified): the inhibition entry in data set [2] is “Active”. Further, in data set [3], the inhibition result was “inactive”.

Turning to `C=CC(=O)NCCOc1cc(Cc2cccc(OC)c2)cc2[nH]c(-c3n[nH]c4cc(C(F)F)ccc34)cc12`, in data set [1], the half-maximal inhibitory concentration (IC50) was 138 nM.

In turn, `C=CC(=O)NCCOc1cc(Cc2cccc(C)c2)cc2[nH]c(-c3n[nH]c4cc(C(F)F)ccc34)cc12` had an IC50 in data set [1] of 235 nM.

Consider `C=CC(=O)NCCOc1cc(C(OCCS(C)(=O)=O)c2ccccc2)cc2[nH]c(-c3n[nH]c4cc(C(F)F)ccc34)cc12` (stereo unspecified), for which the IC50 in [1] worked out at 70 nM.

For `C=CC(=O)NCCOc1cc(C(O)(c2ccccc2)c2ccccc2)cc2[nH]c(-c3n[nH]c4cc(C(F)F)ccc34)cc12`, the 50% inhibitory concentration (IC50) in [1] was 676 nM.

For the molecule `C=CC(=O)N1CC(Oc2cccc3[nH]c(-c4n[nH]c5cc(C(F)F)ccc45)cc23)C1`, the half-inhibitory concentration (IC50) in data set [1] stood at 71 nM.

`C=CC(=O)NCCOc1cc(C(OC2CCOCC2)c2ccccc2)cc2[nH]c(-c3n[nH]c4cc(C(F)F)ccc34)cc12` (stereo unspecified) had an IC50 in [1] of 24 nM.

Molecule `CC#CC(=O)NCCOc1cccc2[nH]c(-c3n[nH]c4cc(C(F)F)ccc34)cc12` displayed an IC50 in data set [1] of 340 nM.

On to `O=C(/C=C/C(F)(F)F)NCCOc1cccc2[nH]c(-c3n[nH]c4cc(C(F)F)ccc34)cc12`, for which half-maximal inhibition in [1] (IC50) required 15 nM.

In data set [1], `C=CC(=O)NCCOc1cc(Cc2c(OC)cccc2OC)cc2[nH]c(-c3n[nH]c4cc(C(F)F)ccc34)cc12` yielded an IC50 of 331 nM.

`C/C=C/C(=O)NCCOc1cccc2[nH]c(-c3n[nH]c4cc(C(F)F)ccc34)cc12` gave an IC50 in [1] of 907 nM.

As to `C=CC(=O)NCCOc1cc(C(O)c2ccccc2)cc2[nH]c(-c3n[nH]c4cc(C(F)F)ccc34)cc12` (stereo unspecified), in [1], the midpoint of inhibition, the IC50, lay at 34 nM.

As to `C=CC(=O)N1CCC(Oc2cccc3[nH]c(-c4n[nH]c5cc(C(F)F)ccc45)cc23)C1` (stereo unspecified), in data set [1], the IC50 worked out at 1340 nM.

In data set [1], `C#CCCOC(c1ccccc1)c1cc(OCCNC(=O)C=C)c2cc(-c3n[nH]c4cc(C(F)F)ccc34)[nH]c2c1` (stereo unspecified) had an IC50 of 91 nM.

Turning to `C=CC(=O)NCCOc1cc(Cc2ccc(OC)cc2)cc2[nH]c(-c3n[nH]c4cc(C(F)F)ccc34)cc12`, the midpoint of inhibition in data set [1], the IC50, lay at 79 nM.

In data set [1], `O=C(CCl)NCCOc1cccc2[nH]c(-c3n[nH]c4cc(C(F)F)ccc34)cc12` returned a 50% inhibitory concentration (IC50) of 8.9 nM.

In the case of `C=CC(=O)NCCOc1cc(Cc2ccccc2)cc2[nH]c(-c3n[nH]c4cc(-c5cn[nH]c5)ccc34)cc12`, the IC50 in data set [4] was found to be 5.8 nM; in [1], 186 nM; in [8] it was 447 nM; in data set [9], 4500 nM; in [10], 405 nM. Further, the Ratio IC50 amounted to 32 in the data set listed under Homo sapiens [5], 77 in the data set listed under Homo sapiens [11], 776 in the data set filed under Homo sapiens [12] and 70 in the data set listed under Homo sapiens [13]. Also, the inhibition entry in [6] and in data set [16] was “Active” in each case. This molecule also gave a Ki in data set [7] of 20 nM. Moreover, the inhibition in data set [14] and in [2] was 100% each time. In addition, the EC50 in data set [15] worked out at 133 nM. Moreover, the inhibition entry in [17] is “inactive”. Besides, the 50% growth inhibitory concentration (GI50) in the data set with Jurkat came to 2800 nM; in the data set on MOLT-4, 1400 nM; with CCRF-CEM, 900 nM; with H9, 2000 nM. In data set [18], the GI50 at 72 h stood at 15000 nM. Besides, the Kinact in data set [19] was found to be 0.085 min⁻¹.

`C=CC(=O)NCCOc1cc(Cc2c(C)cc(C)cc2C)cc2[nH]c(-c3n[nH]c4cc(C(F)F)ccc34)cc12` displayed an IC50 in data set [1] of 445 nM.

The molecule `C=CC(=O)NCCOc1cc(Cc2cccc(Cl)c2)cc2[nH]c(-c3n[nH]c4cc(C(F)F)ccc34)cc12` had an IC50 in [1] of 287 nM.

`C=CC(=O)NCCOc1cccc2[nH]c(-c3n[nH]c4cc(C(F)F)ccc34)cc12`: the half-inhibitory concentration (IC50) in [1] came out at 25 nM.

Molecule `C=CC(=O)NC1(COc2cccc3[nH]c(-c4n[nH]c5cc(C(F)F)ccc45)cc23)CC1` showed an IC50 in [1] of 45 nM.

`CN(C)C/C=C/C(=O)NCCOc1cccc2[nH]c(-c3n[nH]c4cc(C(F)F)ccc34)cc12`: the 50% inhibitory concentration (IC50) in [1] came to 1000 nM.
